Measurements pooled from the literature.
Target: Dual specificity tyrosine-phosphorylation-regulated kinase 4 (DYRK4, Homo sapiens, UniProt Q9NR20)
One construct used (Q9NR20 1-520): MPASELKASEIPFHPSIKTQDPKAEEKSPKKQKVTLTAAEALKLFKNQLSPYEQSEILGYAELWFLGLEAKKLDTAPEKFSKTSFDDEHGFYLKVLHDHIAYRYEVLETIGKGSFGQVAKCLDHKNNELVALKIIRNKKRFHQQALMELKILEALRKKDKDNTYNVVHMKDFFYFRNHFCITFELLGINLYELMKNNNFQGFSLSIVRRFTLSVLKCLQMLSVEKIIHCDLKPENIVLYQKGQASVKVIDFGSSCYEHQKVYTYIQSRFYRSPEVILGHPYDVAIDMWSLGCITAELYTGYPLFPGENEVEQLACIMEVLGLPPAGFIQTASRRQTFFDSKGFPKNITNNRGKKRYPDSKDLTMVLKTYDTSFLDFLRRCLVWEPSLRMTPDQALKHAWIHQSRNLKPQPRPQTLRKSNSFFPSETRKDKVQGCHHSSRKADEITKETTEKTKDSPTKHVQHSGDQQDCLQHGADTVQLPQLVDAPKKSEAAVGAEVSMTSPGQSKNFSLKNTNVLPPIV

Structure (SMILES) | test | setting | endpoint | value
O=C1Nc2ccc(Cl)cc2C1=Cc1cc(Cl)c(O)c(Cl)c1 | cell-free assay | 0.5 µM | remaining signal | 95.7%
CC(C)(O)[C@H]1CC[C@H](Nc2ccc3ncc(-c4cccc(C(F)(F)F)c4)n3n2)CC1 | enzyme activity, inhibitor | 1 µM | remaining activity | 97.3%
Cn1cnc(Br)c1C1=CN(c2ncnc3[nH]cnc23)CCS1 | enzyme activity, inhibitor, radiometric | 50 nM | inhibition | 14.9%
O=C(Nc1cnn(-c2csc(C(=O)NC3COC3)c2)c1)Nc1ccccc1Cl | enzyme activity, inhibitor | 5 µM | remaining activity | 94.6%
COc1cc2ncnc(Nc3ccc(Oc4ccccc4)cc3C)c2cc1OC | enzyme activity, inhibitor | 1 µM | inhibition | 0%
CC(C)(C)c1nc(-c2cccc(NS(=O)(=O)c3c(F)cccc3F)c2F)c(-c2ccnc(N)n2)s1 | enzyme activity, inhibitor, radiometric | 1 µM | remaining activity | 38%
COc1cc(-c2cc(-c3ccc(N4CCNCC4)cc3)cnc2C)cc(OC)c1OC | enzyme activity, inhibitor | 0.1 µM | inhibition | 2%
CC(C)(C)c1nc2c(s1)c1nc(N)ncc1c1ccc(NS(=O)(=O)c3c(F)cccc3F)c(F)c12 | enzyme activity, inhibitor, radiometric | 1 µM | remaining activity | 92%
COc1cc2ncnc(Nc3ccc(Oc4ccccc4)c(C)c3C)c2cc1OC | enzyme activity, inhibitor | 1 µM | inhibition | -1%
O=C(Nc1cnn(-c2csc(C(=O)NC3COC3)c2)c1)Nc1c(F)cccc1Cl | enzyme activity, inhibitor | 5 µM | remaining activity | 96.2%
Cn1cc(-c2cccc(N3CCc4c(sc5c4CC(C)(C)C5)C3=O)c2CO)cc(Nc2ccncn2)c1=O | enzyme activity, inhibitor | 1 µM | inhibition | 2%
O=C1NC(=O)c2cc(Nc3ccc(F)cc3)c(Nc3ccc(F)cc3)cc21 | cell-free assay | 0.5 µM | remaining signal | 98.6%
Cn1cc(-c2cc(F)cc(N3CCn4c(cc5c4CCCC5)C3=O)c2CO)cc(Nc2ccc(N3CCN(C4COC4)CC3)cn2)c1=O | enzyme activity, inhibitor | 0.1 µM | inhibition | 5%
CCCS(=O)(=O)Nc1ccc(F)c(C(=O)c2c[nH]c3ncc(-c4ccc(Cl)cc4)cc23)c1F | enzyme activity, inhibitor | 1 µM | inhibition | < 10%
